SENP8 block-1: inhibitors of human SENP8 protease; Q96LD8; recombinant SENP8, Nedd8 substrate fluorescence; inhibition, % at 20 µM; 360,000 compounds, 0.64% hits; in the data active = inhibition mostly above about 40%, no sharp cut-off; inactive = mostly below about 27%
SENP8 block-2: SENP8 protease inhibition | Q96LD8 | purified SENP8, Z-RLRGG-aminoluciferin cleavage, luminescence | inhibition, % at 10 µM | 330,000 compounds, 1.2% hits; in the data active = inhibition above about 50%
Platelet DG rel: modulates dense granule release in human platelets; AID 1663; 300,000 compounds, 0.22% hits; inhibition, %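 (compounds screened at 7.5 µM in platelet-rich plasma)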; human platelet-rich plasma, SFLLRN dense granule ATP release, luminescence;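 active = mean replicate score, as percent of positive control, at or above 50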
SENP6 block: SENP6 protease inhibition. AID 2599. inhibition, % at 10 µM. Q9GZR1. 330,000 compounds, 1.8% hits. Recombinant SENP6 catalytic domain, aminoluciferin luminescence;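 active = inhibition above about 50% at the single tested dose, limit read from the data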;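 note: plate controls were DMSO wells with enzyme for no effect and DMSO wells lacking enzyme for full effect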
SENP1 FRET inh: SENP1 (human) catalytic domain inhibition; Q9P0U3; recombinant SENP1 catalytic domain, CyPet-SUMO1-YPet FRET cleavage; inhibition, % at 10 µM; 360,000 compounds, 0.21% hits; AID 624204;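 active = inhibition at least 30% at 10 µM, raw YFP signal under a set limit, fluorescence ratio 0.5 to 1.5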;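 note: 0% = enzyme with DMSO and 100% = no enzyme wells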
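Material – human SENP1 catalytic domain · Input – SENP1 enzyme, 20 pM final · Compound dosing – single concentration of 10 µM compound, 0.5% DMSO final · Timing – enzyme reaction for 50 min at room temperature, dark · Measured by – FRET fluorescence in CFP and YFP emission channels · Control set – no-enzyme wells low, DMSO-plus-enzyme wells high control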
SENP7 block: inhibitors of human SENP7 protease | inhibition, % at 5 µM | recombinant SENP7, Z-RLRGG-aminoluciferin luminescence, 40 min | 330,000 compounds, 1.5% hits;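 active = inhibition above about 50% at the single test dose, limit read from the data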;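 note: plate controls were DMSO with enzyme for no effect and no enzyme buffer wells for full effect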
Target sequence (Q9BQF6 706-1050 limits assumed): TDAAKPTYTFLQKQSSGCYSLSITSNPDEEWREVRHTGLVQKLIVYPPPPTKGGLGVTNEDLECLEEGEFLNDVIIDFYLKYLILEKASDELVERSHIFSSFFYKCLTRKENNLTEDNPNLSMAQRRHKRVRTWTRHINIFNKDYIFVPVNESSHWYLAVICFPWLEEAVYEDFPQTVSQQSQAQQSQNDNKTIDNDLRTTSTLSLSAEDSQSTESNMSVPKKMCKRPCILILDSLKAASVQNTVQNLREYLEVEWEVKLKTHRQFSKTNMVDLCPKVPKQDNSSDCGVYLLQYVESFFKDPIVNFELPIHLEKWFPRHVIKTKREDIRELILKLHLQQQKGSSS
SENP8 conf: human SENP8 inhibition, confirmed; shares compounds with SENP7 block; Recombinant SENP8, Z-RLRGG-aminoluciferin luminescence, 60 min; inhibition, % at 12.5 µM; 6,200 compounds, 40% hits;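 active = mean inhibition across replicates above about 50%, limit read from the data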
SENP6 confirm: human SENP6 inhibition, confirmed. 6,200 compounds, 58% hits. shares compounds with SENP7 block. inhibition, % at 12.5 µM. recombinant SENP6, Z-RLRGG-aminoluciferin luminescence
SENP7 confirm: human SENP7 inhibition, confirmed; shares compounds with SENP7 block; recombinant SENP7, Z-RLRGG-aminoluciferin luminescence, 40 min; inhibition, % at 12.5 µM; 6,200 compounds, 69% hits; AID 488917
Casp3 SENP sel: selectivity test for SENP inhibitors: human caspase-3 inhibition. shares compounds with SENP7 block. inhibition, % at 12.5 µM. 6,200 compounds, 60% hits. purified caspase-3, Z-DEVD-aminoluciferin luminescence, 60 min;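 active = mean inhibition above about 50%, limit read from the data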;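 note: plate controls were enzyme with DMSO for no effect and wells without caspase-3 for full effect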
Target sequence (P42574 28-227 limits assumed): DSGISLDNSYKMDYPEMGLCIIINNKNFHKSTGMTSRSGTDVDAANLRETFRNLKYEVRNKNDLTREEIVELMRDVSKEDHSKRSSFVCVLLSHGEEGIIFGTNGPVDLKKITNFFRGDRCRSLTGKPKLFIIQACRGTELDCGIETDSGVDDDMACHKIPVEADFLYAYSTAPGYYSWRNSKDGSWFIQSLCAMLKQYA
Luc interf: luminescence interference (SENP counter-screen) | shares compounds with SENP7 block | Pre-incubated SENP8/Z-RLRGG-aminoluciferin, luciferase luminescence interference | inhibition, % at 12.5 µM | 6,200 compounds, 39% hits;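 active = mean inhibition above about 50% when retested at one dose, limit read from the data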;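 note: plate controls were DMSO wells with completed reaction for no effect and substrate without enzyme for full effect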
Starred values were filed as active, the others as inactive. Sampled rows, rich in hits. Any-hit rate of the full collection: about 2.6%.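 Rule for the calls, unless noted: active = mean inhibition above about 50% in the one-dose retest (limit read from the data); inactive = the rest.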

How did Nc1ccc2nc(-c3ccccn3)[nH]c2c1 do in these assays?
SENP8 block-1: -406; SENP8 block-2: 38; Platelet DG rel: 10; SENP6 block: 52*; SENP1 FRET inh: -36; SENP7 block: 52*; SENP8 conf: 42; SENP6 confirm: 51*; SENP7 confirm: 79*; Casp3 SENP sel: 82*; Luc interf: 49

What do the screens show for `CCN(C(=O)CSc1nc2ccccc2c(=O)n1Cc1ccc(C)cc1)C1CCS(=O)(=O)C1` (stereo not given)?
SENP8 block-1: -4; SENP8 block-2: -2; Platelet DG rel: 5; SENP6 block: -2; SENP1 FRET inh: 1; SENP7 block: 10

How did Cc1ccccc1NC(=O)Cn1c(C)nc2ccc(N)cc2c1=O do in these assays?
SENP8 block-1: -404; SENP8 block-2: 3; Platelet DG rel: 0; SENP6 block: 4; SENP1 FRET inh: -4; SENP7 block: 0

How did COc1c(O)ccc(/C=C(\C#N)c2nc3ccccc3[nH]2)c1[N+](=O)[O-] do in these assays?
SENP8 block-1: -22; SENP8 block-2: 14; Platelet DG rel: -10; SENP6 block: 54*; SENP1 FRET inh: -34; SENP7 block: 14; SENP8 conf: 27; SENP6 confirm: 28; SENP7 confirm: 59*; Casp3 SENP sel: 23; Luc interf: 48

Results for CCN(C(=S)Nc1cccnc1)c1ccccc1 ?
SENP8 block-1: 12; SENP8 block-2: -2; Platelet DG rel: 1; SENP6 block: 7; SENP1 FRET inh: 0; SENP7 block: 11

Results for O=C1NC(=S)N/C1=C/c1cc2c(cc1[N+](=O)[O-])OCO2 ?
SENP8 block-1: -106; SENP8 block-2: 75*; Platelet DG rel: -2; SENP6 block: 64*; SENP1 FRET inh: -20; SENP7 block: 26; SENP8 conf: 13; SENP6 confirm: 63*; SENP7 confirm: 24; Casp3 SENP sel: 4; Luc interf: 0

Results for COc1ccc(C(=O)NCC(=O)OCc2csc(-c3ccccc3)n2)cc1 ?
SENP8 block-1: 9; SENP8 block-2: -10; Platelet DG rel: 12; SENP6 block: -12; SENP1 FRET inh: 0; SENP7 block: -1

Results for Cc1nc2cc(NC(=O)Nc3cccc([N+](=O)[O-])c3)ccc2n1C ?
SENP8 block-1: 16; SENP8 block-2: 32; Platelet DG rel: 5; SENP6 block: 73*; SENP1 FRET inh: 1; SENP7 block: 66*; SENP8 conf: 34; SENP6 confirm: 54*; SENP7 confirm: 92*; Casp3 SENP sel: 76*; Luc interf: 9

What do the screens show for `COc1ccc(C(=O)O/N=C(\N)c2ccccn2)cc1`?
SENP8 block-1: 14; SENP8 block-2: 96*; Platelet DG rel: 34; SENP6 block: 97*; SENP1 FRET inh: 5; SENP7 block: 101*; SENP8 conf: 99*; SENP6 confirm: 100*; SENP7 confirm: 104*; Casp3 SENP sel: 99*; Luc interf: 97*

How did COc1cc(/C=C(/C#N)c2nc3ccccc3c(=O)[nH]2)ccc1O do in these assays?
SENP8 block-1: -16; SENP8 block-2: 84*; Platelet DG rel: 6; SENP6 block: 94*; SENP1 FRET inh: -28; SENP7 block: 87*; SENP8 conf: 13; SENP6 confirm: 22; SENP7 confirm: 24; Casp3 SENP sel: 62*; Luc interf: 11

What do the screens show for `Cc1ccc(C)c(S(=O)(=O)C(C#N)c2nc3ccccc3nc2N2CCOCC2)c1` (stereo not given)?
SENP8 block-1: -70; SENP8 block-2: -3; Platelet DG rel: 4; SENP6 block: 0; SENP1 FRET inh: -23; SENP7 block: 5

Results for O=C(Nc1ccc2ccccc2c1)c1ccccc1O ?
SENP8 block-1: -130; SENP8 block-2: 96*; Platelet DG rel: 3; SENP6 block: 99*; SENP1 FRET inh: -1; SENP7 block: 96*; SENP8 conf: 94*; SENP6 confirm: 96*; SENP7 confirm: 102*; Casp3 SENP sel: 92*; Luc interf: 64*

Results for Cc1ccc(CC(=O)Nc2ccc([N+](=O)[O-])cc2C)cc1 ?
SENP8 block-1: -3; SENP8 block-2: 1; Platelet DG rel: 1; SENP6 block: -2; SENP1 FRET inh: 0; SENP7 block: -2

What do the screens show for `OCCCCCNc1ncnc2ccccc12`?
SENP8 block-1: -138; SENP8 block-2: -4; Platelet DG rel: -6; SENP6 block: -9; SENP1 FRET inh: -14; SENP7 block: 9

Results for O=C(c1cnn(Cc2ccccc2)c1)N1CCN(S(=O)(=O)/C=C/c2ccccc2)CC1 ?
SENP8 block-1: 26; SENP8 block-2: -13; SENP6 block: 3; SENP1 FRET inh: 3; SENP7 block: -6

How did O=C(/C=C/c1cccc([N+](=O)[O-])c1)OCC(=O)c1ccccc1 do in these assays?
SENP8 block-1: 2; SENP8 block-2: -24; Platelet DG rel: 6; SENP6 block: -48; SENP1 FRET inh: 2; SENP7 block: -8

What do the screens show for `Cc1cccc2c(C(=O)N3CCN(C(=O)c4ccco4)CC3)cc(-c3cccc(Br)c3)nc12`?
SENP8 block-1: -29; SENP8 block-2: -8; Platelet DG rel: -4; SENP6 block: -9; SENP1 FRET inh: -3; SENP7 block: -5

What do the screens show for `Cc1cc(/N=C/N(C)C)on1`?
SENP8 block-1: 12; SENP8 block-2: 6; Platelet DG rel: 1; SENP6 block: -2; SENP1 FRET inh: -2; SENP7 block: 7

How did O=C(Nc1ccccc1F)c1ccc(CN2CCN(c3ccccc3)CC2)cc1 do in these assays?
SENP8 block-1: 15; SENP8 block-2: -8; Platelet DG rel: -5; SENP6 block: 23; SENP1 FRET inh: 2; SENP7 block: 6

What do the screens show for `O=C(N/C=C/n1cnc2cc(C(F)(F)F)ccc21)c1ccccc1F`?
SENP8 block-1: 9; SENP8 block-2: -6; Platelet DG rel: -2; SENP6 block: -6; SENP1 FRET inh: 1; SENP7 block: -4

Bioassay records from PubChem.
